Article PMC9283735 (Clinical and Translational Science, 2022)
Read-outs that look alike come from different tables or passages of the source. *1 amine or outer side, *2 acyl side, *3 side chain or, on linkers, in order; H or OH if unused. Where a SMILES comes first, the peptide text is derived from it. Bridges are numbered along the chain shown (N, C = ends). [ ]: non-standard residue; d: D form. The star is where a group is joined. Orn(4R-OH,5R-OCH2CH2NMe3+) = C[N+](C)(C)CCO[C@@H](N[*:3])[C@H](O)C[C@H](N[*:1])C(=O)[*:2]; pTerphenylCO(4''-OnC5H11) = CCCCCOc1ccc(-c2ccc(-c3ccc(C(=O)*)cc3)cc2)cc1; hTyr(3S-OH,4S-OH) = N[C@H](C(=O)O)[C@H](O)[C@@H](O)c1ccc(O)cc1; Pro(3S-OH,4S-Me) = C[C@H]1CN[C@H](C(=O)O)[C@H]1O; Hyp = O=C(O)[C@@H]1C[C@@H](O)CN1

Assays:
[1] = rats; cited from earlier work
[2] = Plasma pharmacokinetics after a single s.c. dose; type: in vivo, human; conditions: 10 mg single s.c. dose, healthy adults; for AUC(0-t): AUC0-last; for AUC(0-t) / Tmax: N = 6; for Tmax: T max
How it was run: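 Healthy adults aged 18–45 y were randomized 3:1 to a single s.c. injection of the test compound (100 mg/ml formulation with mannitol) or placebo (5% dextrose). Parameters came from noncompartmental analysis (Lambda Z: adjusted r² ≥0.90, span ≥2.0 half-lives, ≥2 points after Tmax).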

healthy adult subjects [3] = test: Solicited local reactogenicity symptoms; type: in vivo, human; conditions: 1 mg or 10 mg single s.c. dose
How it was run: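 The injection site was evaluated from dosing to day 30: in-unit confinement for 7 days, then follow-up on days 14, 21 and 30 (±1 day). Solicited local symptoms were pain, tenderness, pruritus, ecchymosis, induration/swelling, erythema, nodule and ulceration, each graded mild (1), moderate (2) or severe (3). Subjects were randomized 3:1 to test compound or 5% dextrose placebo. Proportions carry Wilson-score 95% CIs.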

[4] = single i.v. doses of 50, 100, 200 and 400 mg, human plasma; cited from earlier work
healthy adult subjects [5] = type: in vivo, human
How it was run: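 Unsolicited AEs (volunteered, not pre-specified) were recorded from dosing to final follow-up (day 30), graded 1–3, judged related or unrelated by the study physician, and coded with MedDRA 23.1. Clinical evaluation included ECGs, physical examinations and vital signs on select days. Laboratory tests covered hematology, coagulation, blood chemistry and dipstick urinalysis, run on samples taken after a fast of at least 8 h.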

[6] = monkeys; cited from earlier work
[7] = human, plasma, sc, 10 mg, geometric mean, NCA
[8] = human, plasma, sc, 10 mg, median, NCA
[9] = cohort 1 (1 mg s.c.), of 3 who received rezafungin
[10] = cohort 2 (10 mg s.c.), of 6 who received rezafungin

## CCCCCOc1ccc(-c2ccc(-c3ccc(C(=O)N[C@H]4C[C@@H](O)[C@@H](OCC[N+](C)(C)C)NC(=O)[C@@H]5[C@@H](O)[C@@H](C)CN5C(=O)[C@H]([C@@H](C)O)NC(=O)[C@H]([C@H](O)[C@@H](O)c5ccc(O)cc5)NC(=O)[C@@H]5C[C@@H](O)CN5C(=O)[C@H]([C@@H](C)O)NC4=O)cc3)cc2)cc1 [rezafungin] ({pTerphenylCO(4''-OnC5H11)}-[Orn(4R-OH,5R-OCH2CH2NMe3+)]T[Hyp][hTyr(3S-OH,4S-OH)]T[Pro(3S-OH,4S-Me)]; lactam 1-C)
[1]
  bioavailability of s.c. formulation: ≤ 80%
[2]
  exposure period: ~1 month
[2]; plasma, NCA, geometric mean, N = 5
  t 1/2, geometric mean: 186.2 h
[2]; plasma, NCA, maximum, N = 5
  AUC0-inf, maximum: 53,200 ng*h/ml
  CL/F, maximum: 0.344 L/h
  V z/F, maximum: 95.6 L
  t 1/2, maximum: 219 h
[2]; plasma, NCA, minimum, N = 5
  CL/F, minimum: 0.188 L/h
  V z/F, minimum: 38.0 L
  t 1/2, minimum: 140 h
[2]; [7]
  AUC(0-t): 32800 ng·h/mL
  Tmax: 112 h
[2]; [8]
  AUC(0-t): 32000 ng·h/mL
  Tmax: 144 h
[2]; human, plasma, sc, 10 mg, CL/F (apparent clearance), mean, NCA, N = 5
  CL/F: 4.35 mL/min
[2]; human, plasma, sc, 10 mg, CL/F, geometric mean, NCA, N = 5
  CL/F: 4.25 mL/min
[2]; human, plasma, sc, 10 mg, CL/F, median, NCA, N = 5
  CL/F: 4.5 mL/min
[2]; human, plasma, sc, 10 mg, mean, NCA
  Tmax: 120 h
[2]; human, plasma, sc, 10 mg, t 1/2, median, NCA, median, N = 5
  half-life: 193 h
Healthy adult subjects [3]
  intensity of solicited reactogenicity symptoms: mild to moderate
[4]
  T max after start of infusion: ~ 1 h
  Total body clearance: ~ 0.2 L/h
Healthy adult subjects [5]; cohort 1 (1 mg s.c.), asymptomatic, determined not rezafungin-related
  severe bradycardia, subjects: single subject
Healthy adult subjects [5]; [9]
  sinus bradycardia (unsolicited AE), % of subjects: 67%
  sinus bradycardia (unsolicited AE), subjects: 2
Healthy adult subjects [5]; cohort 2 (10 mg s.c.)
  unsolicited AEs deemed related to rezafungin, number of subjects: three
Healthy adult subjects [5]; cohort 2 (10 mg s.c.), all mild
  unsolicited AEs deemed related to rezafungin, number of AEs: Five
Healthy adult subjects [5]; [10]
  increased alanine aminotransferase (unsolicited AE), % of subjects: 33%
  increased alanine aminotransferase (unsolicited AE), subjects: 2
[6]
  bioavailability of s.c. formulation: ≤ 80%
